≈ marks a conversion by molar mass, not a printed value.
Legend:
Vero [1] = experiment: Cytotoxic activity against Junin virus in Vero Cells; assay type: functional; conditions: Chlorocebus sabaeus
In short: (§1)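 Antiviral screen in cell culture (HeLa, HEL, E6SM or Vero, per line). IC50 is the concentration that reduces virus-induced cytopathogenicity by 50%.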

Vero [2] = experiment: Cytotoxic activity against cell morphology in Vero Cells; assay type: functional; conditions: Chlorocebus sabaeus
In short: (§2)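 Host cells under the conditions of the antiviral assays (E6SM, HeLa or Vero, per line). Cytotoxic concentration is the one causing microscopic alteration of normal cell morphology in about 50% of cells.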

Vero [3] = experiment: Cytotoxic activity against Tacaribe virus in Vero Cells; assay type: functional; conditions: Chlorocebus sabaeus; in short: as §1
HEL [4] = experiment: Cytotoxic activity against cell growth in HEL Cells; assay type: functional; conditions: Homo sapiens
In short: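 HEL cell cultures. CC50 is the concentration that reduces cell growth by 50%.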

HEL [5] = experiment: Cytotoxic activity against VZV (OKA) virus in HEL Cells; assay type: functional; conditions: Homo sapiens; in short: as §1
HeLa [6] = experiment: Cytotoxic activity against cell morphology in HeLa Cells; assay type: functional; conditions: Homo sapiens; in short: as §2
Vero [7] = experiment: Cytotoxic activity towards viable cells in Vero cells; assay type: functional; conditions: Chlorocebus sabaeus
In short: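 Vero cells. CC50 is the concentration that reduces the number of viable cells by 50%.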

HeLa [8] = experiment: Cytotoxic activity against VZV virus in HeLa Cells; assay type: functional; conditions: Homo sapiens
HEL [9] = experiment: Cytotoxic activity against HCMV(Davis) virus in HEL Cells; assay type: functional; conditions: Homo sapiens
E6SM [10] = experiment: Cytotoxic activity against vaccinia virus in E6SM Cells; assay type: functional; conditions: Homo sapiens; in short: as §1
HEL [11] = experiment: Cytotoxic activity against TK-VZV (07/1) virus in HEL Cells; assay type: functional; conditions: Homo sapiens
Vero [12] = experiment: Cytotoxic activity against PV-3 virus in Vero Cells; assay type: functional; conditions: Chlorocebus sabaeus
HEL [13] = experiment: Cytotoxic activity against TK-VZV (YS/R) virus in HEL Cells; assay type: functional; conditions: Homo sapiens
HeLa [14] = experiment: Cytotoxic activity against Coxsackie B4 virus in HeLa Cells; assay type: functional; conditions: Homo sapiens
Vero [15] = experiment: Inhibitory activity against virus plaque formation (PV-3) in Vero cells; assay type: functional, cell-based; conditions: Chlorocebus sabaeus
In short: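 Poliovirus type 3 in Vero cells. IC50 is the concentration that reduces virus plaque formation by 50%.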

Vero [16] = experiment: Inhibitory activity against virus-induced cytopathogenicity (VSV)in Vero cells; assay type: functional, cell-based; conditions: Chlorocebus sabaeus
In short: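 Vesicular stomatitis virus in Vero cells. IC50 is the concentration that reduces virus-induced cytopathogenicity by 50%.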

Vero [17] = experiment: Cytotoxic activity against Reo-1 virus in Vero Cells; assay type: functional; conditions: Chlorocebus sabaeus
E6SM [18] = experiment: Cytotoxic activity against HSV-1(KOS) virus in E6SM Cells; assay type: functional; conditions: Homo sapiens; in short: as §1
E6SM [19] = experiment: Cytotoxic activity against HSV-2 (G) virus in E6SM Cells; assay type: functional; conditions: Homo sapiens
E6SM [20] = experiment: Cytotoxic activity against TK-HSV-1 (B2006) virus in E6SM Cells; assay type: functional; conditions: Homo sapiens
HEL [21] = experiment: Cytotoxic activity against VZV (YS) virus in HEL Cells; assay type: functional; conditions: Homo sapiens
HeLa [22] = experiment: Cytotoxic activity against Polio-1 virus in HeLa Cells; assay type: functional; conditions: Homo sapiens; in short: as §1
Vero [23] = experiment: Cytotoxic activity against forest virus in Vero Cells; assay type: functional; conditions: Chlorocebus sabaeus; in short: as §1
Vero [24] = experiment: Cytotoxic activity against Sindbis virus in Vero Cells; assay type: functional; conditions: Chlorocebus sabaeus
HEL [25] = experiment: Cytotoxic activity against HCMV (AD-169) virus in HEL Cells; assay type: functional; conditions: Homo sapiens
E6SM [26] = experiment: Cytotoxic activity against VSV virus in E6SM Cells; assay type: functional; conditions: Homo sapiens; in short: as §1
E6SM [27] = experiment: Cytotoxic activity against cell morphology in E6SM Cells; assay type: functional; conditions: Homo sapiens; in short: as §2
[28] = Inhibitory activity against S-adenosyl-L-homocysteine hydrolase from rabbit erythrocytes

Compound | CC50 (Vero [1]) [µg/mL] | CC50 (Vero [2]) [µg/mL] | CC50 (Vero [3]) [µg/mL] | CC50 (HEL [4]) [µg/mL] | CC50 (HEL [5]) [µg/mL] | CC50 (HeLa [6]) [µg/mL] | CC50 (Vero [7]) [µg/mL] | CC50 (HeLa [8]) [µg/mL] | CC50 (HEL [9]) [µg/mL] | CC50 (E6SM [10]) [µg/mL] | CC50 (HEL [11]) [µg/mL] | CC50 (Vero [12]) [µg/mL] | CC50 (HEL [13]) [µg/mL] | CC50 (HeLa [14]) [µg/mL] | IC50 (Vero [15]) [µg/mL] | IC50 (Vero [16]) [µg/mL] | CC50 (Vero [17]) [µg/mL] | CC50 (E6SM [18]) [µg/mL] | CC50 (E6SM [19]) [µg/mL] | CC50 (E6SM [20]) [µg/mL] | further results
Nc1ncnc2c1ncn2[C@@H]1C=C(CCO)[C@@H](O)[C@H]1O | 5 (≈ 18 µM) | > 400 | 20 (≈ 72.1 µM) | > 50 | > 50 | > 400 | > 500 | 0.7 (≈ 2.52 µM) | 0.5 (≈ 1.8 µM) | 0.1 (≈ 0.361 µM) | > 50 | 2 (≈ 7.21 µM) | > 50 | > 200 | 0.35 (≈ 1.26 µM) | 1 (≈ 3.61 µM) | 70 (≈ 252 µM) | > 400 | > 400 | > 400 | CC50 (HEL [21]): > 50 µg/mL; CC50 (HeLa [22]): > 200 µg/mL; CC50 (Vero [23]): > 400 µg/mL; CC50 (Vero [24]): > 400 µg/mL; CC50 (HEL [25]): 0.15 µg/mL (≈ 0.541 µM); CC50 (E6SM [26]): 1 µg/mL (≈ 3.61 µM); CC50 (E6SM [27]): > 400 µg/mL
Nc1nc(O)c2ncn([C@@H]3C=C(CCO)[C@@H](O)[C@H]3O)c2n1 |  |  |  |  |  |  | > 500 |  |  |  |  |  |  |  | > 25 | > 500 |  |  |  |  | 
Nc1nccc2c1ncn2[C@@H]1C=C(CCO)[C@@H](O)[C@H]1O |  |  |  |  |  |  | > 500 |  |  |  |  |  |  |  | > 25 | 3.9 (≈ 14.1 µM) |  |  |  |  | 
Cc1cn([C@@H]2C=C(CCO)[C@@H](O)[C@H]2O)c(=O)[nH]c1=O |  |  |  |  |  |  | > 500 |  |  |  |  |  |  |  | > 25 | > 500 |  |  |  |  | 
Nc1ccn([C@@H]2C=C(CCO)[C@@H](O)[C@H]2O)c(=O)n1 |  |  |  |  |  |  | > 500 |  |  |  |  |  |  |  | > 25 | > 500 |  |  |  |  | 
Nc1ncnc2c1ncn2[C@@H]1C=C(CO)[C@@H](O)[C@H]1O [NEOPLANOCIN A] | 0.5 (≈ 1.9 µM) | > 10 | 2 (≈ 7.6 µM) | > 20 | 15 (≈ 57 µM) | > 40 | 152 (≈ 577 µM) | 2 (≈ 7.6 µM) | 0.4 (≈ 1.52 µM) | 0.7 (≈ 2.66 µM) | 10 (≈ 38 µM) | 2 (≈ 7.6 µM) | 7 (≈ 26.6 µM) | > 40 | 0.74 (≈ 2.81 µM) | 1 (≈ 3.8 µM) | 4 (≈ 15.2 µM) | > 70 | > 70 | 40 (≈ 152 µM) | CC50 (HEL [21]): 9 µg/mL (≈ 34.2 µM); IC50 [28]: 0.004 µg/mL (≈ 0.0152 µM); CC50 (HeLa [22]): > 40 µg/mL; CC50 (Vero [23]): > 10 µg/mL; CC50 (Vero [24]): > 10 µg/mL; CC50 (HEL [25]): 0.3 µg/mL (≈ 1.14 µM); CC50 (E6SM [26]): 7 µg/mL (≈ 26.6 µM); CC50 (E6SM [27]): 70 µg/mL (≈ 266 µM)

Source: ChEMBL document CHEMBL1129341, “New neplanocin analogues. 6. Synthesis and potent antiviral activity of 6'-homoneplanocin A1” (J Med Chem, 1996)
